Assay outcomes as filed in PubChem BioAssay.
This is a sample that favours compounds with a hit; in the whole collection about 3.7% have one here.
procasp7 counter – counter-screen: procaspase-7 (human) activation; P55210; hit rate 0.093% among 330,000; activation, % at 8.5 µM; AID 463210; recombinant procaspase-7, Ac-DEVD-pNA absorbance 405 nm; D23A/D198A/D206A triple mutant, cannot self-cleave; scale: DMSO 0, 5 µM enzyme 100;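 active = percent activation above the screen-wide mean plus 3 SD, cut at about 25% in these data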
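buffer or medium = Zinc-free HEPES/NaCl buffer, pH 7.4 | material = Procaspase-7 triple mutant (PC-7 D3A) | input = 2 µM procaspase-7 mutant as dispensed | signal = Epi-absorbance of released pNA at 405 nm, two timepoints | timing = 1 h preincubation, 2 h reaction | replicates = singlicate compound testing | evaluation = % activation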
proCasp3 act – procaspase-3 (human) activation. recombinant procaspase-3 D3A, Ac-DEVD-pNA absorbance 405 nm. P42574. hit rate 0.11% among 330,000. activation, % at 8.5 µM;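 active = activation above the mean of all tested compounds plus 3 SD, cut at about 21% in these data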;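 note: 0% = DMSO alone and 100% = DMSO wells spiked with extra 5 µM PC-3 D3A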
Target sequence (P42574 whole entry D9A/D28A/D175A): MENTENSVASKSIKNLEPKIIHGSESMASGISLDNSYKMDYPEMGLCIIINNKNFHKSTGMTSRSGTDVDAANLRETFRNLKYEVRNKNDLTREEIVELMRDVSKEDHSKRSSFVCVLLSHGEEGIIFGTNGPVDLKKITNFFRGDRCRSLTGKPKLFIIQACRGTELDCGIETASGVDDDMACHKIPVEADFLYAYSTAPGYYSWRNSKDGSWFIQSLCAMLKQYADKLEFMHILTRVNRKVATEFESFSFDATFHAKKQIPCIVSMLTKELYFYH
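Technique: 405 nm absorbance of p-nitroaniline, reads at 0 and 120 min; Test system: Procaspase-3 D3A mutant; Incubation: 1 h enzyme-compound preincubation, then 2 h substrate reaction, 25 °C; Repeats: singlicate, each compound tested once; Benchmarks: low control DMSO wells, high control DMSO plus 5 µM PC-3 D3A.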
NR3A LBD binder – modulates the human NR3A ligand-binding domain. NR3A LBD differential scanning fluorimetry, Tm shift; 0% = protein alone, 100% = glycine-bound protein. Tm shift relative to glycine control, % at 25 µM. hit rate 2.5% among 340,000;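 active = melting temperature shift of at least 10% of the positive control shift, at one fixed dose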
MPTP block – blocks calcium-induced mitochondrial swelling | isolated mouse mitochondria, Ca2+ swelling absorbance, 30 min | inhibition, % at 10 µM | hit rate 1.4% among 360,000;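 active = inhibition of 50% or more, scaled per plate between neutral and stimulator controls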;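 note: 0% = DMSO wells given calcium and 100% = 1 mM EGTA wells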
aDG glyco up – increases alpha dystroglycan glycosylation; Pro5-aDG cells, alpha-DG glycosylation AlphaScreen (IIH6); 0% Pro5, 100% B10-LARGE cell signal; activation, % at 10 µM; hit rate 0.22% among 360,000; AID 624168;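 active = activation of at least 8% versus controls, or a plate z-score of at least 8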;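 note: Pro5 are CHO cells carrying HIG-tagged alpha-DG that lacks glycosylation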
aDG glyco conf – confirmation of alpha dystroglycan glycosylation activators. Pro5-aDG cells, alpha-DG glycosylation, IIH6 AlphaLISA; scaled to LARGE-overexpressing B10 cells as 100%. activation, % at 10 µM (by protocol). hit rate 17% among 600. shares compounds with aDG glyco up;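 active = activation of at least 7% in one or more replicates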;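 note: cells exposed to compound for two days before detection; 0% = DMSO-treated Pro5 cells and 100% = DMSO-treated B10-LARGE cells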
* = called active by the depositor; x = not tested or not shown.

SMILES	procasp7 counter	proCasp3 act	NR3A LBD binder	MPTP block	aDG glyco up	aDG glyco conf
N#Cc1c(Cl)cccc1Oc1ccc(S(=O)(=O)Nc2ccccc2)cc1	0.8	7.5	6.1	41.3	0.1	x
CCNC(=O)N(CC)C[C@H]1N[C@@](C)(C(=O)OC)[C@H]2C(=O)N(Cc3ccccc3)C(=O)[C@@H]12	4.7	9.3	0.3	-1.6	7.1*	-0.8
COCCc1ccc(OC2(C)CCN(Cc3cccn3-c3nccs3)C2)cc1 (configuration not stated)	x	x	x	2.1	0.0	x
COc1cccc(-c2nc3nc(C)cc(C)n3c2NCc2ccccc2)c1	x	x	x	-0.1	5.3*	1.2
CCc1ccc(NC(=S)NC2CC3CCCC(C2)N3Cc2cccs2)cc1 (configuration not stated)	11.0	2.6	-5.3	16.0	4.0*	2.4
COc1ccc(CNCCC(c2ccccc2)c2ccc3c(c2)OCO3)cc1 (configuration not stated)	4.2	4.9	-14.8	6.6	3.9*	1.1
COc1ccc(Cl)cc1C(=O)NNC(=O)c1cccc([N+](=O)[O-])c1	7.4	-0.2	-2.3	0.5	3.3*	0.0
O=C(NCC[C@@H]1CC[C@@H](NS(=O)(=O)c2ccccc2)[C@@H](CO)O1)c1cc(Cl)cc(Cl)c1	x	x	x	-1.2	7.7*	-0.1
CCN1CCc2c(sc(NC(=O)c3ccc(S(=O)(=O)N4CC(C)OC(C)C4)cc3)c2C(N)=O)C1 (configuration not stated)	2.0	8.7	1.2	1.2	17.3*	3.0
Cc1cccc(C)c1OC1(c2ccccc2)OC(=O)c2ccccc21 (configuration not stated)	-1.2	1.2	-1.1	-0.7	-0.3	x
Cc1cc(NC(=O)Cc2ccccc2)c2ccccc2n1	-0.1	2.2	0.2	44.6	7.5*	0.5
Cc1ccc(C(=O)NCC(=O)OCC(=O)NC(C)C2CC3CCC2C3)cc1 (configuration not stated)	x	x	0.3	-0.1	0.9	x
COc1cccc(-c2csc(N3CCN(C(=S)Nc4ccccc4)CC3)n2)c1	-7.8	7.4	3.8	9.3	0.5	x
COc1cc(C(C2C(=O)CC(C)(C)CC2=O)C2C(=O)CC(C)(C)CC2=O)ccc1O	-4.8	-2.1	-1.0	0.2	0.0	x
CCN(CC)c1nc(C=Cc2ccc(N(C)C)cc2)c2nccnc2n1	x	x	x	9.0	-0.3	x
CCOC(=O)c1ccccc1NC(=O)Cc1ccc(S(=O)(=O)N2CCCC2)s1	-7.2	-3.3	2.0	-0.1	0.0	x
COC(=O)c1ccc(Nc2ncnc3c2cnn3-c2cccc(C)c2)cc1	5.6	-2.6	-2.3	3.0	0.4	x
CC1(C(=O)OCC(=O)Nc2ccc(C(N)=O)cc2)CC1(Cl)Cl (configuration not stated)	4.4	-4.0	0.1	4.9	0.1	x
COc1ccc(N2CCN(Cc3nc(N)nc(Nc4ccccc4OC)n3)CC2)cc1	-0.1	-3.5	0.3	-0.2	12.0*	0.5
COc1ccc(NC(=O)COc2coc(CN3c4ccccc4CC3C)cc2=O)cc1 (configuration not stated)	-3.2	10.3	-0.3	-1.0	-0.1	x
O=C(Nc1ccc(N2CCCCCC2)cc1)c1cccc(S(=O)(=O)N2CCOCC2)c1	-10.3	-12.7	-1.4	1.3	2.8*	0.9
CC1CCCCC1NC(=O)Cc1ccc(S(=O)(=O)N2CCOCC2)s1 (configuration not stated)	5.4	-8.5	4.5	-0.7	6.0*	-0.8
O=c1cc(-c2ccccc2)oc2ccc(O)cc12	3.6	2.6	-0.8	0.1	2.4*	0.6
CN(CCc1ccccc1)C(=O)c1ccc(NC(=O)Cc2ccc(NC(=O)C3CCN(S(=O)(=O)c4cccc([N+](=O)[O-])c4)CC3)cc2)cc1	x	x	7.2	0.4	0.0	x
Brc1cccc(-c2nc3c4ccccc4ccn3c2CC2CCCCC2)c1	x	x	x	2.4	14.7*	5.8*
Cc1cccc2cc(C#N)c(SCC(=O)Nc3ccccc3N3CCOCC3)nc12	1.3	-4.9	0.8	0.5	4.9*	-0.6
